Reference: ChEMBL document CHEMBL1240422, “Design, synthesis and biological evaluation of 3,5-diaryl-isoxazoline/isoxazole-pyrrolobenzodiazepine conjugates as potential anticancer agents” (2010)
Active and inactive are the calls of the source. The calls are words filed in the database; no cut-off is given here.

Experiments:
ZR-75-1 = assay: Anticancer activity against human ZR-75-1 cells after 48 hrs by SRB assay; assay type: functional; details: ZR-75-1, 48 h
Procedure, shortened: (§1)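 Cells grown in RPMI 1640 with 10% FBS and 2 mM L-glutamine, plated at densities set by doubling time, and preincubated 24 h at 37 °C, 5% CO2. Compounds were tested at four concentrations (0.1, 1, 10, 100) in triplicate wells with 48 h continuous exposure. Cells were fixed with cold TCA (10% final, 60 min, 4 °C) and stained with 0.4% SRB in 1% acetic acid (20 min, RT). Dye was eluted with 10 mM Trizma base and read at 540 nm (690 nm reference). Percent growth is relative to control wells, plate by plate.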

A2780 = assay: Anticancer activity against human A2780 cells after 48 hrs by SRB assay; assay type: functional; details: A2780, 48 h
Procedure, shortened: (§2)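 Grown in RPMI 1640 with 10% FBS and 2 mM L-glutamine at 37 °C, 5% CO2. Seeded at densities set by doubling time, then preincubated 24 h. Continuous 48 h drug exposure at four concentrations (0.1, 1, 10, 100), triplicate wells. Fixed with cold TCA (final 10%) at 4 °C, 60 min. Stained with 0.4% SRB in 1% acetic acid, eluted with 10 mM Tris base, read at 540/690 nm. Percent growth versus control wells.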

KB = assay: Anticancer activity against human KB cells after 48 hrs by SRB assay; assay type: functional; procedure, shortened: as §2
SiHa = assay: Anticancer activity against human SiHa cells after 48 hrs by SRB assay; assay type: functional; procedure, shortened: as §1
A-375 [1] = assay: Cell cycle arrest in human A375 cells assessed as accumulation at G0/G1 phase at 4 uM after 24 hrs using propidium iodide staining by FACS; assay type: functional
Procedure, shortened: (§3)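 Treated A375 cells (24 h) were harvested with trypsin-EDTA and fixed in ice-cold 70% ethanol (4 °C, 30 min). After a PBS wash, they were incubated with 1 mg/mL RNase A (37 °C, 30 min) and stained with propidium iodide solution containing trisodium citrate and Triton X-100. DNA content was measured by flow cytometry on 20,000 events. Controls were DMSO-treated.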

A-375 [2] = assay: Cell cycle arrest in human A375 cells assessed as accumulation at S phase at 4 uM after 24 hrs using propidium iodide staining by FACS; assay type: functional; procedure, shortened: as §3
A-375 [3] = assay: Cell cycle arrest in human A375 cells assessed as accumulation at G2/M phase at 4 uM after 24 hrs using propidium iodide staining by FACS; assay type: functional; procedure, shortened: as §3
A-375 [4] = assay: Induction of apoptosis in human A375 cells assessed as increase in p53 protein level at 4 uM after 24 hrs by Western blotting; assay type: functional, cell-based
Procedure, shortened: (§4)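 A375 cells treated 24 h, then lysed in ice-cold RIPA buffer (1% NP-40, 0.5% deoxycholate, 0.1% SDS, protease inhibitors). Protein was quantified by Bradford, and 30 µg per lane run on 12% SDS-PAGE and transferred to PVDF. Blots were blocked 2 h at RT in TBST with 5% blocking powder, probed with primary antibody overnight at 4 °C, then HRP secondary (1:2000, 1 h RT), and read by chemiluminescence against β-actin loading control.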

A-375 [5] = assay: Induction of apoptosis in human A375 cells assessed as increase in PPAR protein level at 4 uM after 24 hrs by Western blotting; assay type: functional, cell-based
Procedure, shortened: (§5)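 A375 cells were treated for 24 h and lysed in ice-cold RIPA buffer (1% NP-40, 0.5% deoxycholate, 0.1% SDS, protease inhibitors). Protein was quantified by Bradford assay, and 30 µg/lane was run on 12% SDS-PAGE and transferred to PVDF. Membranes were blocked 2 h at RT in TBST with 5% blocker, incubated with primary antibody overnight at 4 °C, then with HRP secondary (1:2000, 1 h, RT). Detection was by chemiluminescence, with β-actin as loading control.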

A-375 [6] = assay: Induction of apoptosis in human A375 cells assessed as increase in cytochromeC protein level at 4 uM after 24 hrs by Western blotting; assay type: functional, cell-based; procedure, shortened: as §4
A-375 [7] = assay: Induction of apoptosis in human A375 cells assessed as reduction in CDK2 protein level at 4 uM after 24 hrs by Western blotting; assay type: functional, cell-based; procedure, shortened: as §5
A-375 [8] = assay: Induction of apoptosis in human A375 cells assessed as caspase3 activation at 4 uM after 24 hrs by fluorimetry; assay type: functional, cell-based
Procedure, shortened: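 Caspase-3 activity was measured by a fluorometric assay on lysates of treated and untreated A375 cells.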

A-375 [9] = assay: Cytotoxicity against human A375 cells at 4 uM after 24 hrs […]; assay type: functional, cell-based

Compound	GI50 (ZR-75-1) [µM]	GI50 (A2780) [µM]	GI50 (KB) [µM]	GI50 (SiHa) [µM]	Activity (A-375 [1]) [%]	Activity (A-375 [2]) [%]	Activity (A-375 [3]) [%]	Activity (A-375 [4])	Activity (A-375 [5])	Activity (A-375 [6])	Activity (A-375 [7])	Activity (A-375 [8])	Activity (A-375 [9])
COc1cc(C2=NOC(c3cc(OC)c(OC)c(OC)c3)C2)ccc1OCCCOc1cc2c(cc1OC)C(=O)N1CCC[C@H]1C=N2 (stereo partly specified)	< 0.1	< 0.1	< 0.1	< 0.1	98.5	1.1	0.4	Active	Active	Active	Active	Active	–
COc1ccc(/C=C\c2cc(OC)c(OC)c(OC)c2)cc1O [COMBRETASTATIN A4]	–	–	–	–	49.08	38.1	12.81	–	–	–	–	–	Active
